In paper PMC3178989 (Indian Journal of Pharmaceutical Sciences, 2010):
Values after ≈ are worked out from the molar mass of the structure shown.

Columns and labels:
HIV-2(ROD) = assay: Inhibition of HIV-2 induced cytopathic effect in MT-4 cells; format: cell-based; conditions: for EC50: MT4, 120 h, read-out: IC50a (50% effective concentration, 50% protection of MT-4 cells against the cytopathic effect of HIV)
Outline: (§1)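 MT-4 cells were kept in RPMI 1640 with 10% heat-inactivated FCS, 2 mM glutamine, 0.1% sodium bicarbonate and 20 µg/ml gentamicin. Virus stocks (HIV-1 IIIB/LAI, HIV-2 ROD) were grown and titred in MT-4 cells and stored at -70°. 100-300 CCID50 were added to cells at 6×10^5 cells/ml with test compound, then incubated 5 d at 37°. Protection from cytopathic effect was read as viable cells by MTT. A reference drug was run alike.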

HEL cultures = conditions: microscopically detectable alteration of normal cell morphology
mock-infected MT-4 cells = assay: Cytotoxicity for mock-infected MT-4 cells; format: cell-based; conditions: MTT, printed in both strain rows
Outline: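 Mock-infected MT-4 cells were grown in RPMI 1640 with 10% heat-inactivated FCS, 2 mM glutamine, 0.1% sodium bicarbonate and 20 µg/ml gentamicin. Cells (6×10^5 cells/ml) were exposed to test compound, and viability was measured by MTT to derive the 50% cytotoxic concentration. A reference drug was tested the same way.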

[1] = system: Herpes simplex virus-1 (KOS); assay: microbe, parasite or virus in culture; format: cell-based; conditions: for EC50: Human alphaherpesvirus 1, read-out: EC50 Herpes simplex virus-1 (KOS)
[2] = system: Herpes simplex virus-2 (G); assay: microbe, parasite or virus in culture; format: cell-based; conditions: Human alphaherpesvirus 2, read-out: EC50 Herpes simplex virus-2 (G)
[3] = system: Herpes simplex virus-1 TK- KOS ACVr; assay: microbe, parasite or virus in culture; format: cell-based; conditions: Human alphaherpesvirus 1, read-out: EC50 Herpes simplex virus-1 TK- KOS ACVr
Vaccinia virus = assay: microbe, parasite or virus in culture; format: cell-based; conditions: for EC50: Orthopoxvirus vaccinia, read-out: EC50 Vaccinia virus
HIV-1(IIIB) = assay: Inhibition of HIV-1 induced cytopathic effect in MT-4 cells; format: cell-based, Human immunodeficiency virus-1; conditions: strain IIIB, 5 d, MTT
Outline: as §1

With O=C(O)c1cc(Br)cc(Br)c1-n1c(-c2ccccc2)nc2c(Br)cc(Br)cc2c1=O [DBR3, 3,5-Dibromo-2-(6,8-dibromo-4-oxo-2-phenyl-4H-quinazolin-3-yl)-benzoic acid] the EC50 (HIV-2(ROD)) was over 125 µg/mL, the Minimum cytotoxic concentration (HEL cultures) was over 100 µg/mL and the “IC50b (50% cytotoxic concentration, reduces viability of mock-infected MT-4 cells by 50%)” value (mock-infected MT-4 cells) was over 125 µg/mL. The EC50 [1] was over 100 µg/mL, the EC50 [2] was over 100 µg/mL and the EC50 [3] was over 100 µg/mL. For the same compound, the EC50 (Vaccinia virus) was over 100 µg/mL.
For O=C(O)c1ccccc1-n1c(-c2ccccc2)nc2c(Br)cc(Br)cc2c1=O [DBR1, 2-(6,8-Dibromo-4-oxo-2-phenyl-4H-quinazolin-3-yl)-benzoic acid], the EC50 (HIV-2(ROD)) was over 83.2 µg/mL, the Minimum cytotoxic concentration (HEL cultures) was over 100 µg/mL and the “IC50b (50% cytotoxic concentration, reduces viability of mock-infected MT-4 cells by 50%)” value (mock-infected MT-4 cells) was 83.15 µg/mL. It also gave an EC50 [1] of 58 µg/mL (≈ 116 µM), an EC50 [2] of 50 µg/mL (≈ 100 µM) and an EC50 [3] of 100 µg/mL (≈ 200 µM). The EC50 (Vaccinia virus) was 100 µg/mL (≈ 200 µM).
With Cc1cn([C@H]2C[C@H](N=[N+]=[N-])[C@@H](CO)O2)c(=O)[nH]c1=O [AZT, reference compound] the “IC50a (50% effective concentration, 50% protection of MT-4 cells against the cytopathic effect of HIV)” value (HIV-2(ROD); strain ROD, MT-4 cells, 5 d, MTT) was 0.00062 µg/mL, the “IC50b (50% cytotoxic concentration, reduces viability of mock-infected MT-4 cells by 50%)” value (mock-infected MT-4 cells) was 65.90 µg/mL and the “IC50a (50% effective concentration, 50% protection of MT-4 cells against the cytopathic effect of HIV)” value (HIV-1(IIIB)) was 0.0012 µg/mL.
For Nc1ccn(C[C@@H](CO)OCP(=O)(O)O)c(=O)n1 [Cidofovir, reference compound], the EC50 [1] was 0.8 µg/mL (≈ 2.87 µM), the EC50 [2] was 0.8 µg/mL (≈ 2.87 µM) and the EC50 [3] was 1 µg/mL (≈ 3.58 µM). For the same compound, the EC50 (Vaccinia virus) was 10 µg/mL (≈ 35.8 µM).
For NC(=O)c1ncn([C@@H]2O[C@H](CO)[C@@H](O)[C@H]2O)n1 [Ribavirin, reference compound], the EC50 [1] was over 250 µg/mL, the EC50 [2] was over 250 µg/mL and the EC50 [3] was over 250 µg/mL. The EC50 (Vaccinia virus) was over 250 µg/mL.
With O=C(O)c1cc(Br)ccc1-n1c(-c2ccccc2)nc2c(Br)cc(Br)cc2c1=O [DBR2, 5-Bromo-2-(6,8-dibromo-4-oxo-2-phenyl-4H-quinazolin-3-yl)-benzoic acid] the EC50 (HIV-2(ROD)) was over 64.2 µg/mL, the Minimum cytotoxic concentration (HEL cultures) was 100 µg/mL and the “IC50b (50% cytotoxic concentration, reduces viability of mock-infected MT-4 cells by 50%)” value (mock-infected MT-4 cells) was 64.18 µg/mL. The EC50 [1] was over 20 µg/mL, the EC50 [2] was over 20 µg/mL and the EC50 [3] was over 20 µg/mL. The EC50 (Vaccinia virus) was over 20 µg/mL.
With O=C(O)c1cc(Br)cc(Br)c1-n1c(-c2ccccc2)nc2ccccc2c1=O [AA3, 3,5-dibromo-2-(4-oxo-2-phenyl-4H-quinazolin-3-yl)-benzoic acid] the EC50 (HIV-2(ROD)) was over 125 µg/mL, the Minimum cytotoxic concentration (HEL cultures) was over 100 µg/mL and the “IC50b (50% cytotoxic concentration, reduces viability of mock-infected MT-4 cells by 50%)” value (mock-infected MT-4 cells) was over 125 µg/mL. It also gave an EC50 [1] of 50 µg/mL (≈ 100 µM), an EC50 [2] of 100 µg/mL (≈ 200 µM) and an EC50 [3] of 100 µg/mL (≈ 200 µM). The EC50 (Vaccinia virus) was 100 µg/mL (≈ 200 µM).
With O=C(O)c1ccccc1-n1c(-c2ccccc2)nc2ccccc2c1=O [AA1, 2-(4-oxo-2-phenyl-4H-quinazolin-3-yl)-benzoic acid] the EC50 (HIV-2(ROD)) was over 125 µg/mL, the Minimum cytotoxic concentration (HEL cultures) was over 100 µg/mL and the “IC50b (50% cytotoxic concentration, reduces viability of mock-infected MT-4 cells by 50%)” value (mock-infected MT-4 cells) was over 125 µg/mL. It also gave an EC50 [1] of 100 µg/mL (≈ 292 µM), an EC50 [2] of 58 µg/mL (≈ 169 µM) and an EC50 (Vaccinia virus) of over 100 µg/mL.
Work on O=c1[nH]c(=O)n([C@H]2C[C@H](O)[C@@H](CO)O2)cc1/C=C/Br [Brivudin, reference compound] yielded an EC50 [1] of 0.04 µg/mL (≈ 0.12 µM), an EC50 [2] of 22 µg/mL (≈ 66 µM) and an EC50 [3] of 10 µg/mL (≈ 30 µM). For the same compound, the EC50 (Vaccinia virus) was 6 µg/mL (≈ 18 µM).
In the case of O=C(O)c1cc(Br)ccc1-n1c(-c2ccccc2)nc2ccc(Br)cc2c1=O [MBR2, 5-Bromo-2-(6-bromo-4-oxo-2-phenyl-4H-quinazolin-3-yl)-benzoic acid], the EC50 (HIV-2(ROD)) is reported as over 60.4 µg/mL, the Minimum cytotoxic concentration (HEL cultures) is reported as 100 µg/mL and the “IC50b (50% cytotoxic concentration, reduces viability of mock-infected MT-4 cells by 50%)” value (mock-infected MT-4 cells) is reported as 60.40 µg/mL. The “EC50 Herpes simplex virus-1 (KOS)” value ([1]; HEL cultures, reduces virus-induced cytopathogenicity by 50 %) was “distinct antiviral activity”, the EC50 [1] was 12 µg/mL (≈ 24 µM) and the EC50 [2] was 12 µg/mL (≈ 24 µM). The “EC50 Vaccinia virus” value (Vaccinia virus) was “distinct antiviral activity” and the EC50 (Vaccinia virus) was 12 µg/mL (≈ 24 µM).
For O=C(O)c1ccccc1-n1c(-c2ccccc2)nc2ccc(Br)cc2c1=O [MBR1, 2-(6-Bromo-4-oxo-2-phenyl-4H-quinazolin-3-yl)-benzoic acid], the EC50 (HIV-2(ROD)) was over 125 µg/mL, the Minimum cytotoxic concentration (HEL cultures) was 100 µg/mL and the “IC50b (50% cytotoxic concentration, reduces viability of mock-infected MT-4 cells by 50%)” value (mock-infected MT-4 cells) was over 125 µg/mL. For the same compound, the EC50 [1] was over 20 µg/mL, the EC50 [2] was over 20 µg/mL and the EC50 [3] was over 20 µg/mL. The EC50 (Vaccinia virus) was over 20 µg/mL.
O=C(O)c1cc(Br)ccc1-n1c(-c2ccccc2)nc2ccccc2c1=O [AA2, 5-Bromo-2-(4-oxo-2-phenyl-4H-quinazolin-3-yl)-benzoic acid] was tested, and the EC50 (HIV-2(ROD)) was over 88.2 µg/mL, the Minimum cytotoxic concentration (HEL cultures) was over 100 µg/mL and the “IC50b (50% cytotoxic concentration, reduces viability of mock-infected MT-4 cells by 50%)” value (mock-infected MT-4 cells) was 88.20 µg/mL. It also gave an EC50 [1] of 50 µg/mL (≈ 119 µM), an EC50 [2] of 58 µg/mL (≈ 138 µM) and an EC50 [3] of 58 µg/mL (≈ 138 µM). For the same compound, the EC50 (Vaccinia virus) was 100 µg/mL (≈ 237 µM).
